# Assay results: ChEMBL document CHEMBL1134346, “Labeling and evaluation of N-[11C]methylated quinoline-2-carboxamides as potential radioligands for visualization of peripheral benzodiazepine receptors” (J Med Chem, 2001)
# Tests used:
# [1] = organism: Rattus norvegicus; assay: Tissue (testicle) distribution in Albino male CD rats after 30 minutes expressed as percent of injected dose per gram of organ.; format: ADME, organism-based; settings: in vivo, 0.5 h
# Outline: (§1)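 Male albino CD rats (225-250 g) received the 11C-labelled radioligand in saline by tail-vein injection. Three rats per time point were decapitated under light ether anaesthesia at 5, 15, 30, 60 or 90 min. Blood was collected heparinized and plasma separated by centrifugation. The pituitary was dissected from the brain. Lung, liver (three-lobe pieces) and right deltoid muscle were sampled, washed in cold saline, gamma-counted and weighed. Results are %I.D./g.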
# [2] = organism: Rattus norvegicus; assay: Tissue (testicle) distribution in Albino male CD rats after 60 minutes expressed as percent of injected dose per gram of organ.; format: ADME, organism-based; settings: in vivo, 1 h; outline: as §1
# [3] = organism: Rattus norvegicus; assay: Tissue (testicle) distribution in Albino male CD rats after 5 minutes expressed as percent of injected dose per gram of organ.; format: ADME, organism-based; settings: in vivo; outline: as §1
# [4] = organism: Rattus norvegicus; assay: Tissue (intestine) distribution in Albino male CD rats after 90 minutes expressed as percent of injected dose per gram of organ.; format: ADME, organism-based; settings: in vivo, 1.5 h
# Outline: (§2)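 Radioligand given in saline into tail vein of male albino CD rats (225-250 g); 100-200 µCi per animal, 1-2 Ci/µmol at injection depending on radioligand. Three rats per time point were decapitated under light ether anaesthesia. Blood, plasma, brain regions and washed organs were weighed and gamma-counted. Uptake is %I.D./g tissue, mean ± SD.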
# [5] = organism: Rattus norvegicus; assay: Tissue (plasma) distribution in Albino male CD rats after 5 minutes expressed as percent of injected dose per gram of organ.; format: ADME, organism-based; settings: in vivo; outline: as §1
# [6] = molecular target: Translocator protein (Rattus norvegicus) (UniProt P16257); assay: Tissue (spleen) concentration of radioactivity at 30 min post-injection into Albino male CD rats after pretreatment with cold PK 11195.; format: functional, tissue-based
# Outline: (§3)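 Blocking study in male albino CD rats, five per group. Immediately before the 11C radioligand (in saline, i.v. tail vein), rats received 30 µL tail-vein PK 11195 (5 mg/kg; 1.4-1.6 mg) in DMSO:EtOH 1:1, or vehicle. Rats were decapitated at 30 min. Tissues were dissected, washed, gamma-counted and weighed as in the biodistribution study. Results are %I.D./g.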
# [7] = organism: Rattus norvegicus; assay: Tissue (kidney) distribution in Albino male CD rats after 30 minutes expressed as percent of injected dose per gram of organ.; format: ADME, organism-based; settings: in vivo, 0.5 h; outline: as §2
# [8] = organism: Rattus norvegicus; assay: Tissue (intestine) distribution in Albino male CD rats after 5 minutes expressed as percent of injected dose per gram of organ.; format: ADME, organism-based; settings: in vivo; outline: as §2
# [9] = organism: Rattus norvegicus; assay: Tissue (cerebellum) distribution in Albino male CD rats after 15 minutes expressed as percent of injected dose per gram of organ.; format: ADME, organism-based; settings: in vivo, 0.25 h; outline: as §2
# [10] = organism: Rattus norvegicus; assay: Tissue (liver) distribution in Albino male CD rats after 30 minutes expressed as percent of injected dose per gram of organ.; format: ADME, organism-based; settings: in vivo, 0.5 h; outline: as §1
# [11] = organism: Rattus norvegicus; assay: Tissue (blood) distribution in Albino male CD rats after 60 minutes expressed as percent of injected dose per gram of organ.; format: ADME, organism-based; settings: in vivo, 1 h; outline: as §2
# [12] = organism: Rattus norvegicus; assay: Tissue (cerebellum) distribution in Albino male CD rats after 90 minutes expressed as percent of injected dose per gram of organ.; format: ADME, organism-based; settings: in vivo, 1.5 h; outline: as §2
# [13] = organism: Rattus norvegicus; assay: Tissue (liver) concentration of radioactivity at 30 min post-injection into Albino male CD rats with vehicle.; format: ADME, organism-based; settings: in vivo, 0.5 h
# Outline: (§4)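 Separate groups of five rats received tail-vein PK 11195 (1.4-1.6 mg; 5 mg/kg) in 30 µL DMSO:EtOH 1:1, or vehicle alone, immediately before iv radioligand (90-170 µCi in saline, 0.9-1 Ci/µmol). Rats were decapitated at 30 min and tissues gamma-counted; values are %I.D./g.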
# [14] = molecular target: Translocator protein (Rattus norvegicus) (UniProt P16257); assay: Tissue (lung) concentration of radioactivity at 30 min post-injection into Albino male CD rats after pretreatment with cold PK 11195.; format: functional; outline: as §3
# [15] = organism: Rattus norvegicus; assay: Tissue (testicle) distribution in Albino male CD rats after 90 minutes expressed as percent of injected dose per gram of organ.; format: ADME, organism-based; settings: in vivo, 1.5 h
# [16] = organism: Rattus norvegicus; assay: Tissue (cerebellum) distribution in Albino male CD rats after 60 minutes expressed as percent of injected dose per gram of organ.; format: ADME, organism-based; settings: in vivo, 1 h; outline: as §2
# [17] = organism: Rattus norvegicus; assay: Tissue (liver) distribution in Albino male CD rats after 15 minutes expressed as percent of injected dose per gram of organ.; format: ADME, organism-based; settings: in vivo, 0.25 h; outline: as §2
# [18] = organism: Rattus norvegicus; assay: Tissue (plasma) distribution in Albino male CD rats after 90 minutes expressed as percent of injected dose per gram of organ.; format: ADME, organism-based; settings: in vivo, 1.5 h; outline: as §1
# [19] = organism: Rattus norvegicus; assay: Tissue (pituitary) concentration of radioactivity at 30 min post-injection into Albino male CD rats with vehicle.; format: ADME, organism-based, Pituitary gland; settings: in vivo, 0.5 h; outline: as §3
# [20] = organism: Rattus norvegicus; assay: Tissue (plasma) distribution in Albino male CD rats after 15 minutes expressed as percent of injected dose per gram of organ.; format: ADME, organism-based; settings: in vivo, 0.25 h; outline: as §1
# [21] = organism: Rattus norvegicus; assay: Tissue (spleen) distribution in Albino male CD rats after 15 minutes expressed as percent of injected dose per gram of organ.; format: ADME, organism-based; settings: in vivo, 0.25 h
# [22] = organism: Rattus norvegicus; assay: Tissue (lung) distribution in Albino male CD rats after 60 minutes expressed as percent of injected dose per gram of organ.; format: ADME, organism-based; settings: in vivo, 1 h; outline: as §1
# [23] = organism: Rattus norvegicus; assay: Tissue (blood) distribution in Albino male CD rats after 30 minutes expressed as percent of injected dose per gram of organ.; format: ADME, organism-based; settings: in vivo, 0.5 h; outline: as §2
# [24] = organism: Rattus norvegicus; assay: Tissue (spleen) distribution in Albino male CD rats after 5 minutes expressed as percent of injected dose per gram of organ.; format: ADME, organism-based; settings: in vivo; outline: as §1
# [25] = organism: Rattus norvegicus; assay: Tissue (heart) distribution in Albino male CD rats after 60 minutes expressed as percent of injected dose per gram of organ.; format: ADME, organism-based; settings: in vivo, 1 h; outline: as §2
# [26] = organism: Rattus norvegicus; assay: Tissue (spleen) concentration of radioactivity at 30 min post-injection into Albino male CD rats with vehicle.; format: ADME, organism-based; settings: in vivo, 0.5 h; outline: as §3
# [27] = organism: Rattus norvegicus; assay: Tissue (heart) concentration of radioactivity at 30 min post-injection into Albino male CD rats with vehicle.; format: ADME, organism-based; settings: in vivo, 0.5 h; outline: as §4
# [28] = organism: Rattus norvegicus; assay: Tissue (intestine) distribution in Albino male CD rats after 30 minutes expressed as percent of injected dose per gram of organ.; format: ADME, organism-based; settings: in vivo, 0.5 h; outline: as §2
# [29] = organism: Rattus norvegicus; assay: Tissue (pituitary) distribution in Albino male CD rats after 60 minutes expressed as percent of injected dose per gram of organ.; format: ADME, organism-based, Pituitary gland; settings: in vivo, 1 h; outline: as §1
# [30] = organism: Rattus norvegicus; assay: Tissue (heart) distribution in Albino male CD rats after 5 minutes expressed as percent of injected dose per gram of organ.; format: ADME, organism-based; settings: in vivo; outline: as §2
# [31] = organism: Rattus norvegicus; assay: Tissue (cortex) distribution in Albino male CD rats after 60 minutes expressed as percent of injected dose per gram of organ.; format: ADME, organism-based; settings: in vivo, 1 h; outline: as §2
# [32] = molecular target: Translocator protein (Rattus norvegicus) (UniProt P16257); assay: Tissue (blood) concentration of radioactivity at 30 min post-injection into Albino male CD rats after pretreatment with cold PK 11195.; format: functional, tissue-based; outline: as §4
# [33] = organism: Rattus norvegicus; assay: Tissue (heart) distribution in Albino male CD rats after 30 minutes expressed as percent of injected dose per gram of organ.; format: ADME, organism-based; settings: in vivo, 0.5 h; outline: as §2
# [34] = organism: Rattus norvegicus; assay: Tissue (cortex) distribution in Albino male CD rats after 90 minutes expressed as percent of injected dose per gram of organ.; format: ADME, organism-based; settings: in vivo, 1.5 h; outline: as §2
# [35] = organism: Rattus norvegicus; assay: Tissue (liver) distribution in Albino male CD rats after 90 minutes expressed as percent of injected dose per gram of organ.; format: ADME, organism-based; settings: in vivo, 1.5 h; outline: as §1
# [36] = organism: Rattus norvegicus; assay: Tissue (muscle) distribution in Albino male CD rats after 60 minutes expressed as percent of injected dose per gram of organ.; format: ADME, organism-based; settings: in vivo, 1 h; outline: as §1
# [37] = organism: Rattus norvegicus; assay: Tissue (plasma) distribution in Albino male CD rats after 30 minutes expressed as percent of injected dose per gram of organ.; format: ADME, organism-based; settings: in vivo, 0.5 h; outline: as §1
# [38] = organism: Rattus norvegicus; assay: Tissue (heart) distribution in Albino male CD rats after 90 minutes expressed as percent of injected dose per gram of organ.; format: ADME, organism-based; settings: in vivo, 1.5 h; outline: as §2
# [39] = organism: Rattus norvegicus; assay: Tissue (adrenal gland) distribution in Albino male CD rats after 15 minutes expressed as percent of injected dose per gram of organ.; format: ADME, organism-based; settings: in vivo, 0.25 h; outline: as §2
# [40] = organism: Rattus norvegicus; assay: Tissue (muscle) distribution in Albino male CD rats after 90 minutes expressed as percent of injected dose per gram of organ.; format: ADME, organism-based; settings: in vivo, 1.5 h; outline: as §1
# Translocator protein (Rattus norvegicus), sequence (P16257 whole entry, looked up): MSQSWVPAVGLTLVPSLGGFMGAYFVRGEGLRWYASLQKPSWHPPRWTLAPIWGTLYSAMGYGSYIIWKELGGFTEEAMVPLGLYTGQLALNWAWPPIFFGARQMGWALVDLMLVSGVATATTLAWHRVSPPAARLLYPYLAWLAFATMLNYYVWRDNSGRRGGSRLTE
SMILES,I.D./g [1],I.D./g [2],I.D./g [3],I.D./g [4],I.D./g [5],I.D./g [6],I.D./g [7],I.D./g [8],I.D./g [9],I.D./g [10],I.D./g [11],I.D./g [12],I.D./g [13],I.D./g [14],I.D./g [15],I.D./g [16],I.D./g [17],I.D./g [18],I.D./g [19],I.D./g [20],other results
CCC(C)N(C)C(=O)c1nc2ccccc2c(-c2ccccc2F)c1C (stereo not given),0.09%,0.09%,0.04%,0.24%,0.11%,< 0.09%,0.55%,0.18%,0.11%,0.55%,0.08%,0.06%,0.35%,< 0.12%,0.08%,0.07%,0.69%,0.04%,0.09%,0.09%,I.D./g [21]: 0.75%; I.D./g [22]: 1.77%; I.D./g [23]: 0.11%; I.D./g [24]: 0.34%; I.D./g [25]: 0.6%; I.D./g [26]: 0.28%; I.D./g [27]: 0.35%; I.D./g [28]: 0.31%; I.D./g [29]: 0.14%; I.D./g [30]: 0.68%; I.D./g [31]: 0.07%; I.D./g [32]: > 0.04%; I.D./g [33]: 0.73%; I.D./g [34]: 0.06%; I.D./g [35]: 0.39%; I.D./g [36]: 0.07%; I.D./g [37]: 0.06%; I.D./g [38]: 0.58%; I.D./g [39]: 2.53%; I.D./g [40]: 0.08%
Cc1c(C(=O)N(C)Cc2ccccc2)nc2ccccc2c1-c1ccccc1,0.13%,0.15%,0.06%,0.68%,0.16%,< 0.02%,1.05%,0.3%,0.2%,0.43%,0.06%,0.09%,0.08%,< 0.05%,0.2%,0.08%,0.59%,0.05%,0.11%,0.09%,I.D./g [21]: 1.27%; I.D./g [22]: 1.48%; I.D./g [23]: 0.06%; I.D./g [24]: 0.28%; I.D./g [25]: 2.09%; I.D./g [26]: 0.26%; I.D./g [27]: 0.35%; I.D./g [28]: 0.55%; I.D./g [29]: 0.36%; I.D./g [30]: 1.79%; I.D./g [31]: 0.06%; I.D./g [32]: > 0.02%; I.D./g [33]: 2.58%; I.D./g [34]: 0.05%; I.D./g [35]: 0.4%; I.D./g [36]: 0.14%; I.D./g [37]: 0.06%; I.D./g [38]: 2.38%; I.D./g [39]: 2.29%; I.D./g [40]: 0.21%
CCC(C)N(C)C(=O)c1nc2ccccc2c(-c2ccccc2)c1C (stereo not given),0.08%,0.09%,0.06%,0.37%,0.12%,< 0.11%,0.77%,0.25%,0.08%,0.55%,0.03%,0.04%,0.3%,< 0.14%,0.08%,0.05%,0.5%,0.02%,0.25%,0.05%,I.D./g [21]: 0.92%; I.D./g [22]: 1.33%; I.D./g [23]: 0.06%; I.D./g [24]: 0.5%; I.D./g [25]: 1.26%; I.D./g [26]: 0.56%; I.D./g [27]: 0.77%; I.D./g [28]: 0.4%; I.D./g [29]: 0.25%; I.D./g [30]: 0.86%; I.D./g [31]: 0.04%; I.D./g [32]: < 0.06%; I.D./g [33]: 1.21%; I.D./g [34]: 0.03%; I.D./g [35]: 0.27%; I.D./g [36]: 0.12%; I.D./g [37]: 0.03%; I.D./g [38]: 1.23%; I.D./g [39]: 1.38%; I.D./g [40]: 0.12%
